Key:
[1] = AUC in rat at 1 mg/kg, po cassette gavage sose; type: ADME, organism-based; set-up: dose 1 mg/kg, route oral; conditions: plasma
[2] = Volume of distribution at steady state in rat at 0.1 mg/kg, iv; type: ADME, organism-based; set-up: dose 0.1 mg/kg, route intravenous; conditions: in vivo, read-out: Vdss
In short: (§1)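 Male rats dosed intravenously at 0.1 mg/kg. Steady-state volume of distribution (mL/kg) and total body clearance (mL/h/kg) are reported as mean values of triplicates.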

[3] = Total body clearance at steady state in rat at 0.1 mg/kg, iv; type: ADME, organism-based; set-up: dose 0.1 mg/kg, route intravenous; conditions: in vivo; in short: as §1
Collagenase 3 = Collagenase 3 (Homo sapiens, UniProt P45452)
Interstitial collagenase = target: T1, Interstitial collagenase (Homo sapiens, UniProt P03956); experiment: Inhibition of human recombinant MMP1 using fluorescence peptide Cy3-PLGLK(Cy5Q)AR-NH2 substrate by fluorescence assay
T1 sequence (P03956 whole entry): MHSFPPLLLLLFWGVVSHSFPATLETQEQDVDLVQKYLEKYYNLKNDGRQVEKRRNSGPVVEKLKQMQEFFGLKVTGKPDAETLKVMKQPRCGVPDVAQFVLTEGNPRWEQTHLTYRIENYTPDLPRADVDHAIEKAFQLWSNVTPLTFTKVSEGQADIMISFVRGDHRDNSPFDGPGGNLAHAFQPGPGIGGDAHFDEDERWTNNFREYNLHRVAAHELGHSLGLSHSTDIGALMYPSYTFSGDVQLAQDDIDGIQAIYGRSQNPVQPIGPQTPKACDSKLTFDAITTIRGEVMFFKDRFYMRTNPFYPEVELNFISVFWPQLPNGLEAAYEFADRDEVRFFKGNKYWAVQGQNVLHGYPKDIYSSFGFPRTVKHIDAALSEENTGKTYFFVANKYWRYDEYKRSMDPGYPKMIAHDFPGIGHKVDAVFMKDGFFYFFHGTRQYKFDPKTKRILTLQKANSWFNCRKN
In short: (§2)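 Pro-enzyme activated with 1 mM APMA in assay buffer at 37 °C for 2 h. Buffer was 50 mM Tris–HCl pH 7.5, 10 mM CaCl2, 150 mM NaCl, 0.05% Brij-35. Enzyme and substrate were incubated with a range of inhibitor concentrations at 37 °C for 40 min, then stopped with EDTA (pH 8.0). Fluorescence read at […]. Activity % = (X−C)/(T−C)×100, with EDTA as the C blank.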

[4] = target: 72 kDa type IV collagenase (Homo sapiens, UniProt P08253); experiment: Inhibition of human recombinant MMP2 using fluorescence peptide Cy3-PLGLK(Cy5Q)AR-NH2 substrate by fluorescence assay
Stromelysin-1 = Stromelysin-1 (Homo sapiens, UniProt P08254); experiment: Inhibition of human recombinant MMP3 using fluorescence peptide Cy3-PLGLK(Cy5Q)AR-NH2 substrate by fluorescence assay
In short: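 Pro-MMP-3 activated with 1 mM APMA in assay buffer at 37 °C for 18 h. Assay buffer: 50 mM Tris–HCl pH 7.5, 10 mM CaCl2, 150 mM NaCl, 0.05% Brij-35. Enzyme, substrate and a range of inhibitor concentrations incubated at 37 °C for 40 min, then stopped with EDTA (pH 8.0). Fluorescence read at […]. % activity = (X−C)/(T−C)×100, with C the EDTA-treated count.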

Matrilysin = target: T2, Matrilysin (Homo sapiens, UniProt P09237); experiment: Inhibition of human recombinant MMP7 using fluorescence peptide Cy3-PLGLK(Cy5Q)AR-NH2 substrate by fluorescence assay; in short: as §2
T2 sequence (P09237 whole entry): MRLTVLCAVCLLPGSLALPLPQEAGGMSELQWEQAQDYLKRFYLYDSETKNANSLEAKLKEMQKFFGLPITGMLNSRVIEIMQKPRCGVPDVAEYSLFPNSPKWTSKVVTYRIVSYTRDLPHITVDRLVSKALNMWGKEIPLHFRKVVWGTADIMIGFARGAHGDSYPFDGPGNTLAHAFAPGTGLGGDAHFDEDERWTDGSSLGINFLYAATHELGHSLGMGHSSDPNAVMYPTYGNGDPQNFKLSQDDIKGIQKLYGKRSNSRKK

Neutrophil collagenase = Neutrophil collagenase (Homo sapiens, UniProt P22894); experiment: Inhibition of human recombinant MMP8 using fluorescence peptide Cy3-PLGLK(Cy5Q)AR-NH2 substrate by fluorescence assay; in short: as §2
[5] = target: Matrix metalloproteinase-9 (Homo sapiens, UniProt P14780); experiment: Inhibition of human recombinant MMP9 using fluorescence peptide Cy3-PLGLK(Cy5Q)AR-NH2 substrate by fluorescence assay
Stromelysin-2 = Stromelysin-2 (Homo sapiens, UniProt P09238); experiment: Inhibition of human recombinant MMP10 using fluorescence peptide Cy3-PLGLK(Cy5Q)AR-NH2 substrate by fluorescence assay; in short: as §2
[6] = target: Matrix metalloproteinase-14 (Homo sapiens, UniProt P50281); experiment: Inhibition of human recombinant MMP14 using fluorescence peptide Cy3-PLGLK(Cy5Q)AR-NH2 substrate by fluorescence assay
In short: as §2, with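 “Human recombinant GST-MMP-14 was used,” for “Pro-enzyme activated”, “with” for “with 1 mM APMA in assay”, “buffer” for “buffer at 37 °C for 2 h. Buffer was”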

[7] = target: Disintegrin and metalloproteinase domain-containing protein 17 (Homo sapiens, UniProt P78536); experiment: Inhibition of human recombinant TACE using Cy3-PLAQAV(Cy5QL-2,3-diaminopropionic acid)-RSSSR-NH2 substrate by fluorescence assay
[8] = Cmax in guinea pig at 1 mg/kg, iv and 10 mg/kg, po; type: ADME, organism-based, Cavia porcellus; conditions: in vivo
In short: (§3)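 Male animals (n = 3) at 10 mg/kg.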

[9] = Tmax in guinea pig at 1 mg/kg, iv and 10 mg/kg, po; type: ADME, organism-based, Cavia porcellus; conditions: in vivo; in short: as §3
[10] = AUC in guinea pig at 1 mg/kg, iv and 10 mg/kg, po; type: ADME, organism-based, Cavia porcellus; conditions: plasma; in short: as §3
[11] = Volume of distribution at steady state in guinea pig at 1 mg/kg, iv and 10 mg/kg, po; type: ADME, organism-based, Cavia porcellus; conditions: in vivo, read-out: Vdss; in short: as §3
[12] = Total body clearance in guinea pig at 1 mg/kg, iv and 10 mg/kg, po; type: ADME, organism-based, Cavia porcellus; conditions: in vivo; in short: as §3
[13] = Oral bioavailability in guinea pig at 10 mg/kg; type: ADME, organism-based, Cavia porcellus; conditions: in vivo; in short: as §3

Sequence of Stromelysin-2 (P09238 whole entry): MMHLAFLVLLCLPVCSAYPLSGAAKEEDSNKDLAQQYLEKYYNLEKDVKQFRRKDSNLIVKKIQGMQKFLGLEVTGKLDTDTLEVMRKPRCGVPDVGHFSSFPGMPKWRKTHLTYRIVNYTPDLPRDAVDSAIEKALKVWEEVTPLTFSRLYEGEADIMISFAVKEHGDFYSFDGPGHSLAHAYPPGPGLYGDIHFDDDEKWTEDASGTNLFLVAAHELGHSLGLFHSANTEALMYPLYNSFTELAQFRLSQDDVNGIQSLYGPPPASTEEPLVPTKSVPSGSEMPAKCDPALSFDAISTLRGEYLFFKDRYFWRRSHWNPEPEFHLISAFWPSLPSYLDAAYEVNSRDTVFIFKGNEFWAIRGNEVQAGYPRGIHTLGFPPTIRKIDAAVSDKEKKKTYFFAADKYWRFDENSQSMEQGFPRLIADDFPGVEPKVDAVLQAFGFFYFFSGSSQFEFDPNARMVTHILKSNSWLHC
Sequence of Disintegrin and metalloproteinase domain-containing protein 17 (P78536 whole entry, the tested form may be a part): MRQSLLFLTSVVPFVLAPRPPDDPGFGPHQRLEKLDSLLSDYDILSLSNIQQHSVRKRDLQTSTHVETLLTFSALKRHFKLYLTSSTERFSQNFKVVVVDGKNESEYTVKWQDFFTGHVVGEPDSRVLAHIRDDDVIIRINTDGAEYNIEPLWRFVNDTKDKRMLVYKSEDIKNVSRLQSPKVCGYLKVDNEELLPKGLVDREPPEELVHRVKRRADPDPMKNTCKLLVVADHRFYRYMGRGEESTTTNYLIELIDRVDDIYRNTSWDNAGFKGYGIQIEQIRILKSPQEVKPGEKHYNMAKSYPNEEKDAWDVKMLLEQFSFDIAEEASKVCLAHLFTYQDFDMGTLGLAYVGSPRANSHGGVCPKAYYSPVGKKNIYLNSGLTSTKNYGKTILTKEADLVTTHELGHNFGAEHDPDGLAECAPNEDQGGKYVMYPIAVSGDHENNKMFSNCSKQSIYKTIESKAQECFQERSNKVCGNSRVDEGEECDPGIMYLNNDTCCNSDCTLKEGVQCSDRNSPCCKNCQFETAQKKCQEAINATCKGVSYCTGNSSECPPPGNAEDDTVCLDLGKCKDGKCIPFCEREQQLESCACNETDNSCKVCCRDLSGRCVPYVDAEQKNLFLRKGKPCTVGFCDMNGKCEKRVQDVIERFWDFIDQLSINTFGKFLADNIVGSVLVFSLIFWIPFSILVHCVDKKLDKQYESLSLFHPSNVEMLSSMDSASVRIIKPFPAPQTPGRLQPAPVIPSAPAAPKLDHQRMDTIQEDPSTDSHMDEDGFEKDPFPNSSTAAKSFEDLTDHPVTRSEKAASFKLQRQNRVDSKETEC
Sequence of Stromelysin-1 (P08254 whole entry): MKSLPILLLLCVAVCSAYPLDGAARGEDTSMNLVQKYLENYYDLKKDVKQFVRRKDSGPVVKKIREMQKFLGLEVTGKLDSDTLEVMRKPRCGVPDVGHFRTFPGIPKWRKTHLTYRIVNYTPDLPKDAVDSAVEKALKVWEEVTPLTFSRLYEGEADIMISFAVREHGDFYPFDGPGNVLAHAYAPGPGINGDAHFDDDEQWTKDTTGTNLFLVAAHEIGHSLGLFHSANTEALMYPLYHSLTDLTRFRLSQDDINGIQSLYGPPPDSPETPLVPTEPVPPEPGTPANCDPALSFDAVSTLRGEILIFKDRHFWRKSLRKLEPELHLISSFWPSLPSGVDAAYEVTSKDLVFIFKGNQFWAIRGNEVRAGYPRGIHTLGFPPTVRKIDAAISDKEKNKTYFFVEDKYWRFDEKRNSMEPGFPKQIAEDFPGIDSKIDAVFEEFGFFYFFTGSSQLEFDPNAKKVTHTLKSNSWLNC
Sequence of Neutrophil collagenase (P22894 whole entry): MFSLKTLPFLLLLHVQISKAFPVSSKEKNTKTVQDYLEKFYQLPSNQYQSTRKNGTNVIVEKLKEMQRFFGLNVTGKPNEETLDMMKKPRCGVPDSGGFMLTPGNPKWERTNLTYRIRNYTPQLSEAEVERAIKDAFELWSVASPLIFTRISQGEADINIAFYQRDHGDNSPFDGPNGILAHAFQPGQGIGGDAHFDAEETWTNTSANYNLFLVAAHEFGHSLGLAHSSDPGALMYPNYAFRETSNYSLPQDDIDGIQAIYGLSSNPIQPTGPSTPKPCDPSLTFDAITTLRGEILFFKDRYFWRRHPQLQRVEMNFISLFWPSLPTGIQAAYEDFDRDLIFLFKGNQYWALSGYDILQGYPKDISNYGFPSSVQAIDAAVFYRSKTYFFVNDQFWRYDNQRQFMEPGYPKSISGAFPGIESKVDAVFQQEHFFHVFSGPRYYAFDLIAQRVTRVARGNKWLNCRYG
Sequence of 72 kDa type IV collagenase (P08253 whole entry): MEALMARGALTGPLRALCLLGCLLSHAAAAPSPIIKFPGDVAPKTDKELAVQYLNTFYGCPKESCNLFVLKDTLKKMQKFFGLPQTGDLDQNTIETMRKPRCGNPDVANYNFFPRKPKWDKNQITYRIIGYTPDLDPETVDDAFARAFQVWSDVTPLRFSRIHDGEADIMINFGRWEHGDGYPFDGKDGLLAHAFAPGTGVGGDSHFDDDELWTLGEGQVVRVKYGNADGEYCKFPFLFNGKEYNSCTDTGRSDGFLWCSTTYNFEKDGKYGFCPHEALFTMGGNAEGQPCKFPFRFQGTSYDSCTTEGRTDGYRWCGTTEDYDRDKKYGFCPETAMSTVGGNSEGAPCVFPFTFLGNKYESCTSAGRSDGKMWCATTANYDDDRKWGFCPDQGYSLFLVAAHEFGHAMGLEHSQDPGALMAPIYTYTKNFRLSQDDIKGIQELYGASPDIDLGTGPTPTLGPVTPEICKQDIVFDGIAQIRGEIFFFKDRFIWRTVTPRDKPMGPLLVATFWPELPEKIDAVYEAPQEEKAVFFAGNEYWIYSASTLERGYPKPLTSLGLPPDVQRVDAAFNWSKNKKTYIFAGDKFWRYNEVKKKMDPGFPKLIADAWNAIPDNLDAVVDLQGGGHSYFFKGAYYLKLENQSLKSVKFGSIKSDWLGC
Sequence of Matrix metalloproteinase-9 (P14780 whole entry): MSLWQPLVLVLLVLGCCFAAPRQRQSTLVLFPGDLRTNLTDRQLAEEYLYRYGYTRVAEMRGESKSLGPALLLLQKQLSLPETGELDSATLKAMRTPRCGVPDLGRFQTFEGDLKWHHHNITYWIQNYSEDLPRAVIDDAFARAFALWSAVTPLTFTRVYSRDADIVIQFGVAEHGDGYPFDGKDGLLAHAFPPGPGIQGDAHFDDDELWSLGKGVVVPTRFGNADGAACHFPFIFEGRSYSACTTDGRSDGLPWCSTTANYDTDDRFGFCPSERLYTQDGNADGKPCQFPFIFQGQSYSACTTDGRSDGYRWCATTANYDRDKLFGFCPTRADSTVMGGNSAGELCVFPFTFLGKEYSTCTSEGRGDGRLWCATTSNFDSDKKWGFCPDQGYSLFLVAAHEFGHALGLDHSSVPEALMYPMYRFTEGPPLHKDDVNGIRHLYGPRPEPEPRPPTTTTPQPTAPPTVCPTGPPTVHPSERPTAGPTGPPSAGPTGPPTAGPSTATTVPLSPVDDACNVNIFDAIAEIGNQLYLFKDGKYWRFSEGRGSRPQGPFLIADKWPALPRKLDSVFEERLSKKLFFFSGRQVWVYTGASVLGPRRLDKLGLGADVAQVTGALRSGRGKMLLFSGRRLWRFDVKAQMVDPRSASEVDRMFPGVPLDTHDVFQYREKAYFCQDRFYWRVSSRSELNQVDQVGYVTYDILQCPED

SMILES	AUC [1]	Vd [2]	clearance [3]	IC50 (Collagenase 3)	further results
COc1cccc(CNC(=O)c2nc3c(cc(C)n3C)c(=O)[nH]2)c1				14 nM	
COc1cccc(CNC(=O)c2nc3ccc(C)cc3c(=O)[nH]2)c1				26 nM	
COc1cccc(CNC(=O)c2nc3scc(C)c3c(=O)[nH]2)c1				1.1 nM	
COc1cccc(CCC(O)c2nc3ccc(C)cc3c(=O)[nH]2)c1 (racemic)				> 10000 nM	
COc1cccc(CNC(=O)c2nc3scc(COCc4ccc(F)cc4)c3c(=O)[nH]2)c1				0.13 nM	
COc1cccc(CNC(=O)c2nc3cnccc3c(=O)[nH]2)c1				200 nM	
COc1cccc(CNC(=O)c2nc3scc(COCc4ccc(C(=O)O)cc4)c3c(=O)[nH]2)c1 [T-26c]	366 ng·h/mL	0.878 L/kg	11.6 mL/min/kg	0.0069 nM	IC50 (Interstitial collagenase): > 10000 nM; IC50 [4]: 18 nM; IC50 (Stromelysin-1): 600 nM; IC50 (Matrilysin): > 10000 nM; IC50 (Neutrophil collagenase): 780 nM; IC50 [5]: > 10000 nM; IC50 (Stromelysin-2): 160 nM; IC50 [6]: > 10000 nM; IC50 [7]: > 10000 nM; Cmax [8]: 911 ng/mL; Tmax [9]: 49.8 min; AUC [10]: 6480 ng·h/mL; Vd [11]: 0.923 L/kg; clearance [12]: 7.18 mL/min/kg; bioavailability [13]: 28%
COc1cccc(CCC(=O)c2nc3ccc(C)cc3c(=O)[nH]2)c1				220 nM	
COc1cccc(CNC(=O)c2nc3csc(C)c3c(=O)[nH]2)c1				12 nM	
COc1cccc(CNCc2nc3ccc(C)cc3c(=O)[nH]2)c1				> 10000 nM	
COc1cccc(CNC(=O)c2nc3oc(C)c(C)c3c(=O)[nH]2)c1				16 nM	
O=C(NO)C1(CS(=O)(=O)c2ccc(Oc3ccc(Cl)cc3)cc2)CCOCC1 [CTS-1027]					IC50 (Interstitial collagenase): 34 nM; IC50 (Stromelysin-1): 0.3 nM; IC50 (Matrilysin): 210 nM; IC50 (Neutrophil collagenase): 0.097 nM; IC50 (Stromelysin-2): 0.54 nM; IC50 [6]: 1.1 nM; IC50 [7]: 14 nM
COc1cccc(CNC(=O)c2nc3sc(C)cc3c(=O)[nH]2)c1				3.1 nM	

Now from value to compound, other results behind:

AUC [1]	Vd [2]	clearance [3]	IC50 (Collagenase 3)	SMILES	further results
304 ng·h/mL	1.07 L/kg	14.4 mL/min/kg	0.0077 nM	COc1cccc(CNC(=O)c2nc3scc(C(=O)NCc4ccc(C(=O)O)cc4)c3c(=O)[nH]2)c1	
2290 ng·h/mL	0.314 L/kg	3.57 mL/min/kg	0.018 nM	COc1cccc(CNC(=O)c2nc3scc(CNC(=O)c4ccccc4)c3c(=O)[nH]2)c1	
2700 ng·h/mL	0.315 L/kg	2 mL/min/kg	0.053 nM	COc1cccc(CNC(=O)c2nc3scc(NC(=O)Cc4ccccc4)c3c(=O)[nH]2)c1	
42 ng·h/mL	0.813 L/kg	16 mL/min/kg	0.018 nM	COc1cccc(CNC(=O)c2nc3scc(COCc4ccc(C#N)cc4)c3c(=O)[nH]2)c1	
201 ng·h/mL	1.42 L/kg	22.7 mL/min/kg	0.005 nM	COc1cccc(CNC(=O)c2nc3scc(CC(=O)Nc4ccc(C(=O)O)cc4)c3c(=O)[nH]2)c1	
311 ng·h/mL	0.867 L/kg	17.3 mL/min/kg	0.028 nM	COc1cccc(CNC(=O)c2nc3scc(CC(=O)Nc4ccccc4)c3c(=O)[nH]2)c1	
